IC50 data for 64 compounds are collected here from ChEMBL document CHEMBL1125879, “Synthesis and antimalarial activity of 2-aziridinyl- and 2,3-bis(aziridinyl)-1,4-naphthoquinonyl sulfonate and acylate derivatives” (J Med Chem, 1991).

The test can be described thus: In vitro antimalarial activity against human malaria parasite, P falciparum (Vietnam Smith strain). It counts as functional, Plasmodium falciparum. A digest of the protocol:
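P. falciparum in infected erythrocytes, semisynchronized cultures, initial parasitemia 1-3%, in RPMI 1640 with 25 mM HEPES, bicarbonate, 5% pooled calf serum; agents from 10^-2 M DMSO stocks at various concentrations, 48 h exposure with 1 μCi [3H]hypoxanthine per well throughout. Filter-harvested, scintillation counted. IC50 = 50% drop in incorporation vs drug-free controls, graphic extrapolation, mean of 2-4 observations.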

pIC50: −log10 of the molar value.

Regarding `O=C(Oc1cccc2c1C(=O)C=C(N1CC1)C2=O)c1ccc(F)cc1`, the pIC50 is 6.31.
`O=C1C(N2CC2)=CC(=O)c2c(O)cccc21` showed a negative logarithm of the IC50 (pIC50) of 7.06.
Turning to `O=C1C(N2CC2)=C(N2CC2)C(=O)c2c(OS(=O)(=O)c3ccc([N+](=O)[O-])c([N+](=O)[O-])c3)cccc21`, the pIC50 is 5.62.
For the compound `CCCCCCCCCCCCCCCCS(=O)(=O)Oc1cccc2c1C(=O)C(N1CC1)=C(N1CC1)C2=O`, the pIC50 was 4.70.
In turn, `O=C(Oc1cccc2c1C(=O)C(N1CC1)=C(N1CC1)C2=O)c1ccco1` showed a pIC50 of 5.34.
The same measure for `COc1ccc(C(=O)Oc2cccc3c2C(=O)C(N2CC2)=C(N2CC2)C3=O)cc1`: 5.43; for `Cc1ccc(C(=O)Oc2cccc3c2C(=O)C=C(N2CC2)C3=O)cc1`: 6.21; for `O=C(Oc1cccc2c1C(=O)C=C(N1CC1)C2=O)c1ccco1`: 6.31.
The value for `O=C1C(N2CC2)=C(N2CC2)C(=O)c2c(OS(=O)(=O)c3ccc(Cl)cc3)cccc21` was 5.49; that for `O=C1C(N2CC2)=C(N2CC2)C(=O)c2c(OS(=O)(=O)c3ccc([N+](=O)[O-])cc3)cccc21` was 5.12; that for `O=C(Oc1cccc2c1C(=O)C(N1CC1)=C(N1CC1)C2=O)c1cccs1` was 5.59.
The value for `O=C1/C(=N/CCCl)C=C(O)c2c(O)cccc21` was 5.37; that for `Cc1cc(C)c(S(=O)(=O)Oc2cccc3c2C(=O)C(N2CC2)=C(N2CC2)C3=O)c(C)c1` was 5.41; that for `O=C1C(N2CC2)=CC(=O)c2c(OS(=O)(=O)c3ccccc3)cccc21` was 6.64.
In turn, `CC1=CC(=O)c2c(O)cccc2C1=O` [PLUMBAGIN] showed a pIC50 of 5.62.
`CN(C)C1=CC(=O)c2c(O)cccc2C1=O`: the pIC50 is 5.80. This pIC50 and that of the compound before are within 0.2 log units of each other.
Compound `O=C1C(N2CC2)=CC(=O)c2c(OS(=O)(=O)c3ccc(F)cc3)cccc21` had a pIC50 of 6.85.
Turning to `CS(=O)(=O)Oc1cccc2c1C(=O)C=C(NCCCl)C2=O`, the pIC50 is 5.07.
For the compound `CN(C)S(=O)(=O)Oc1cccc2c1C(=O)C=C(NCCCl)C2=O`, the negative logarithm of the IC50 (pIC50) is 5.66.
As for `CC(C)(C)c1ccc(S(=O)(=O)Oc2cccc3c2C(=O)C=C(N2CC2)C3=O)cc1`, the pIC50 was 7.62.
As for `COc1cc(C(=O)Oc2cccc3c2C(=O)C=C(N2CC2)C3=O)cc(OC)c1OC`, the pIC50 was 6.80.
Turning to `O=C(Oc1cccc2c1C(=O)C(N1CC1)=C(N1CC1)C2=O)c1ccccc1`, the pIC50 is 5.59. This pIC50 is 1.21 log units lower than that of the compound before.
As for `O=C1C(N2CC2)=C(N2CC2)C(=O)c2c(OS(=O)(=O)c3cccc4ccccc34)cccc21`, the pIC50 is 5.47.
As for `O=C1C(N2CC2)=CC(=O)c2c(OS(=O)(=O)/C=C/c3ccccc3)cccc21`, the pIC50 was 6.77.
`COc1ccc(C(=O)Oc2cccc3c2C(=O)C=C(N2CC2)C3=O)cc1` showed a pIC50 of 6.27. This pIC50 lies 0.50 log units lower than the previous one.
`C/N=C1\C=C(O)c2c(O)cccc2C1=O` had a pIC50 of 5.43.
In the case of `O=C1C(N2CC2)=C(N2CC2)C(=O)c2c(OS(=O)(=O)c3ccccc3)cccc21`, the pIC50 is 5.24. The pIC50 values of the last two compounds are within 0.2 log units of each other.
For `CC(C)c1cc(C(C)C)c(S(=O)(=O)Oc2cccc3c2C(=O)C=C(N2CC2)C3=O)c(C(C)C)c1`, the pIC50 was 6.55. Compared with the last compound, the pIC50 is 1.31 log units higher.
The same measure for `O=C(Oc1cccc2c1C(=O)C(N1CC1)=C(N1CC1)C2=O)c1cc(Cl)sc1Cl`: 5.41.
On to `O=C1C(N2CC2)=C(N2CC2)C(=O)c2c(OS(=O)(=O)c3ccc(Br)cc3)cccc21`, for which the pIC50 was 5.43. This pIC50 and that of the compound before are within 0.2 log units of each other.
As for `O=C1C(N2CC2)=C(N2CC2)C(=O)c2c(OS(=O)(=O)c3ccc(I)cc3)cccc21`, the pIC50 was 5.39. The pIC50 values of the last two compounds are within 0.2 log units of each other.
`CS(=O)(=O)Oc1cccc2c1C(=O)C(N1CC1)=C(N1CC1)C2=O` had a pIC50 of 5.49.
The compound `Cc1ccc(S(=O)(=O)Oc2cccc3c2C(=O)C=C(N2CC2)C3=O)cc1` had a pIC50 of 6.70.
The value for `O=C1C(N2CC2)=C(N2CC2)C(=O)c2c(OS(=O)(=O)CCCCl)cccc21` was 5.52.
For `O=C1C=CC(=O)c2c(O)cccc21` [JUGLONE], the pIC50 was 5.43.
`O=C1C(N2CC2)=C(N2CC2)C(=O)c2c(OS(=O)(=O)/C=C/c3ccccc3)cccc21` gave a pIC50 of 5.24. This pIC50 and that of the compound before are within 0.2 log units of each other.
The compound `O=C1C(N2CC2)=CC(=O)c2c(OS(=O)(=O)c3cccs3)cccc21` gave a pIC50 of 6.33.
The value for `O=C1C(N2CC2)=CC(=O)c2c(OS(=O)(=O)c3cccc4ccccc34)cccc21` was 6.89; that for `O=C(Oc1cccc2c1C(=O)C(N1CC1)=C(N1CC1)C2=O)c1ccc(Cl)cc1` was 5.77.
For `CCc1ccc(S(=O)(=O)Oc2cccc3c2C(=O)C=C(N2CC2)C3=O)cc1`, the pIC50 was 7.02. Against the preceding compound, the pIC50 is 1.25 log units higher.
In the case of `COc1ccc(S(=O)(=O)Oc2cccc3c2C(=O)C=C(N2CC2)C3=O)cc1`, the pIC50 is 6.80. This pIC50 is 0.22 log units lower than that of the compound before.
On to `CN(C)c1cccc2c(S(=O)(=O)Oc3cccc4c3C(=O)C(N3CC3)=C(N3CC3)C4=O)cccc12`, for which the pIC50 was 5.52.
Compound `O=C(Oc1cccc2c1C(=O)C=C(N1CC1)C2=O)c1cccs1` gave a pIC50 of 6.33. This pIC50 is 0.81 log units higher than that of the compound before.
In turn, `CN(C)c1cccc2c(S(=O)(=O)Oc3cccc4c3C(=O)C=C(N3CC3)C4=O)cccc12` had a pIC50 of 6.54.
`CCc1ccc(S(=O)(=O)Oc2cccc3c2C(=O)C(N2CC2)=C(N2CC2)C3=O)cc1`: the pIC50 is 5.40.
`CN(C)c1cccc2c(S(=O)(=O)Oc3cccc4c3C(=O)C=C(NCCCl)C4=O)cccc12` showed a pIC50 of 5.54.
`COc1cc(C(=O)Oc2cccc3c2C(=O)C(N2CC2)=C(N2CC2)C3=O)cc(OC)c1OC` gave a pIC50 of 5.47. The pIC50 values of the last two compounds are within 0.2 log units of each other.
The compound `O=C1C(N2CC2)=C(N2CC2)C(=O)c2c(OS(=O)(=O)Cc3ccccc3)cccc21` showed a pIC50 of 5.62.
Turning to `O=C1C(N2CC2)=CC(=O)c2c(OS(=O)(=O)c3cccc4cccnc34)cccc21`, the pIC50 was 6.37.
The same measure for `Cc1ccc(S(=O)(=O)Oc2cccc3c2C(=O)C(N2CC2)=C(N2CC2)C3=O)cc1`: 5.34; for `CC1=CC(=O)c2ccccc2C1=O` [MENADIONE]: 5.47; for `O=C1C(N2CC2)=C(N2CC2)C(=O)c2c(O)cccc21`: 5.80.
For `O=C(Oc1cccc2c1C(=O)C(N1CC1)=C(N1CC1)C2=O)c1ccc(F)cc1`, the pIC50 was 5.36.
The same measure for `CC1(C)C2CCC1(CS(=O)(=O)Oc1cccc3c1C(=O)C(N1CC1)=C(N1CC1)C3=O)C(=O)C2` (centres undefined): 5.22; for `O=C(Oc1cccc2c1C(=O)C=C(N1CC1)C2=O)c1ccc(Cl)cc1`: 6.28.
The same measure for `O=C1C(N2CC2)=C(N2CC2)C(=O)c2c(OC(=O)C34CC5CC(CC(C5)C3)C4)cccc21`: 5.27; for `Cc1ccc(C(=O)Oc2cccc3c2C(=O)C(N2CC2)=C(N2CC2)C3=O)cc1`: 5.36.
`O=C1C(NCCCl)=CC(=O)c2c(OS(=O)(=O)Cc3ccccc3)cccc21` gave a pIC50 of 5.19.
Compound `O=C1C=C(O)C(=O)c2ccccc21` [LAWSONE] gave a pIC50 of 4.00.
On to `CC1=C(N2CC2)C(=O)c2c(OS(=O)(=O)c3ccc(C(C)(C)C)cc3)cccc2C1=O`, for which the pIC50 was 5.44.
`O=C1C(N2CC2)=CC(=O)c2c(OS(=O)(=O)c3ccc(I)cc3)cccc21`: the pIC50 is 6.48.
The compound `O=C(Oc1cccc2c1C(=O)C=C(N1CC1)C2=O)c1ccccc1` had a pIC50 of 6.35. This pIC50 and that of the compound before are within 0.2 log units of each other.
In turn, `CC1=C(N2CC2)C(=O)c2c(O)cccc2C1=O` gave a pIC50 of 5.82.
The same measure for `CC(C)c1cc(C(C)C)c(S(=O)(=O)Oc2cccc3c2C(=O)C(N2CC2)=C(N2CC2)C3=O)c(C(C)C)c1`: 5.52.

As usually defined, the pIC50 is the IC50 on a negative log10 scale, so that one unit is a factor of ten. Low values mean a large IC50, high ones a small IC50.
